Screens as filed in PubChem.
Sampled rows, rich in hits. Any-hit rate of the full collection: about 2.8%.
TNAP inh no acc = human TNAP enzyme inhibitors, primary screen, biochemical, luminescent, no phosphate acceptor, uHTS. Alkaline phosphatase, tissue-nonspecific isozyme (Homo sapiens), P05186. purified TNAP, CDP-star luminescence, 30 min. inhibition, % at 20 µM. 0.26% of 200,000 active. AID 1012, 2008;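 active = tissue-nonspecific alkaline phosphatase inhibition above about 50% at 20 µM in the single-dose screen, limit read from the data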;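 also: 0% = DMSO negative control and 100% = EDTA positive control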
Target sequence (P05186 whole entry, looked up): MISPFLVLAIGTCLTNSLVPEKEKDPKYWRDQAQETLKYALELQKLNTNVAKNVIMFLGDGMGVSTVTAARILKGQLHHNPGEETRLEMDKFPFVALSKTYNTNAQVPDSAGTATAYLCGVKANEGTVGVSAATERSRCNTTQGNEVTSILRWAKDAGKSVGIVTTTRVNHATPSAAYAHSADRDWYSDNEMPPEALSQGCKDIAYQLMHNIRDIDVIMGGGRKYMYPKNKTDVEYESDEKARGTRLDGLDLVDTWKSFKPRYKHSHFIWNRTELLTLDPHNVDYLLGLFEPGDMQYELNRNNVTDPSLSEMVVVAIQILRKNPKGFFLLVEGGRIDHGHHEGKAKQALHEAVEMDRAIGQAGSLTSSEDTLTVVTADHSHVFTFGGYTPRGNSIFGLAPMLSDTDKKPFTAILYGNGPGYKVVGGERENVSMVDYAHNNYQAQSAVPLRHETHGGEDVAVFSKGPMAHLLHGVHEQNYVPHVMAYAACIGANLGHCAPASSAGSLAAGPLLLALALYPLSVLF
TNAP act hi DEA = TNAP activators at high phosphate acceptor level, primary screen, biochemical, luminescence, uHTS; 200,000 tested, under 10 active; Alkaline phosphatase, tissue-nonspecific isozyme (Homo sapiens), P05186; purified TNAP, CDP-star luminescence, 1 M DEA, 30 min; stronger effect = higher value; 0 = EDTA background, 1 = DMSO-only activity; activation factor at 20 µM;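 active = activation factor at least 2 at 20 µM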
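Dosing: 20 µM single point. System: human TNAP. Amount: TNAP 1/800 final. Incubation: 30 min, room temperature. Read-out: TNAP activation factor scaled between EDTA and DMSO control wells. Signal: luminescence from CDP-star hydrolysis. Medium: 1 M DEA, pH 9.8, Mg2+, Zn2+. Control set: EDTA negative control, DMSO positive control.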
TNAP inh hi DEA = human TNAP enzyme inhibitors, primary screen, biochemical, luminescent, high phosphate acceptor level, uHTS; purified TNAP, CDP-star luminescence, 1 M DEA; inhibition, % at 20 µM; 0.03% of 200,000 active; AID 1135, 2008;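 active = over 50% inhibition of tissue-nonspecific alkaline phosphatase at 20 µM in the single-dose screen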;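 also: plate controls were DMSO wells for no effect and EDTA-quenched wells as full inhibition for full effect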
Yeast growth inh = growth inhibitors of yeast BB579 in restrictive medium, primary screen, yeast lifespan-shortening project, S. cerevisiae | OD615, 48 h | inhibition, % at 10 µM | 0.51% of 140,000 active;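 active = inhibition above a set limit, 3 SD over the mean compound inhibition, cut at about 44% in these data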
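Assay system – yeast BB579 (DeaD) · Dosing – single compound dose of 10 µM, 0.25% DMSO final · Detection – OD615 turbidity measurement · Buffer or medium – CSMM-D restrictive synthetic medium containing dextrose (glucose) · Benchmarks – positive control amphotericin B 10 µg/mL · Incubation – 48 h exposure, 30 °C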
RAM network inh = inhibitors of the yeast RAM network, primary screen, dse1pr::URA3 reporter, 5-FOA selection | inhibition, % at 50 µM | S. cerevisiae dse1pr::URA3 reporter, 5-FOA growth OD615, 2 d; analog-sensitive cbk1-as2 kinase mutant strain | AID 868, 2007 | 1.8% of 190,000 active;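 active = inhibition above a set limit, 3 SD over mean compound inhibition, cut at about 8.4% in these data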;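 also: 0% = DMSO-only wells with no growth and 100% = 10 µM 1-NA-PP1 full growth; inhibition rescues growth on 5-FOA so higher OD means more RAM inhibition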
Yeast lifespan up = compounds extending yeast replicative lifespan, primary screen, S. cerevisiae, OD615. S. cerevisiae growth with nicotinamide; deaD strain in restrictive glucose medium. inhibition of the nicotinamide effect, % at 10 µM. 0.68% of 130,000 active. AID 775, 2007;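 active = inhibition above a set limit, placed 3 SD over the median of all compounds, cut at about 26% in these data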;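 also: 0% = nicotinamide-treated wells and 100% = cells grown without nicotinamide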
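Assay system: engineered S. cerevisiae DeaD replicative-lifespan strain, galactose-grown log-phase cells; medium: restrictive CSMM-D dextrose medium; also added: nicotinamide, 1.5 mM, co-present with compound; schedule: 48 h compound exposure at 30 °C, humidified; detection: absorbance at 615 nm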
* marks the source's active call; other numbers are inactive results; nt = no result given.

SMILES	TNAP inh no acc	TNAP act hi DEA	TNAP inh hi DEA	Yeast growth inh	RAM network inh	Yeast lifespan up
COc1cc(C=C(C(C)=O)C(C)=O)ccc1O	4	0.9	9	-6	0	2
CN(CCC#N)C(=O)COC(=O)c1c2c(nc3ccccc13)/C(=C/c1ccco1)CC2	-1	0.9	8	-34	4	-3
O=C(Nc1ccccc1)N1N=C(c2ccc(F)cc2)CC1c1ccc(F)cc1 (stereo unspecified)	-18	1	-4	-7	9.6*	2
Cc1ccccc1OCCNc1cc(N2CCN(CCO)CC2)ccc1[N+](=O)[O-]	8	0.9	14	0	-1	-6
COc1ccc(-c2cc(N3C(=O)Nc4ccccc4N3O)n[nH]2)cc1OC	2	1	4	6	0	-5
CCOc1ncnc2c1oc1nc(CC(C)C)c3c(c12)CC(C)(C)OC3	-4	1	-5	-49	10*	14
Cn1c(=NC(=O)c2ccc(S(=O)(=O)N3CCCc4ccccc43)cc2)sc2cc(S(C)(=O)=O)ccc21	2	1	4	-8	10*	14
O=S(=O)(Nc1cccc(-c2nc3cccnc3s2)c1)c1ccc2c(c1)OCCO2	-17	1	-4	-38	6	-5
Oc1ccc(Cl)cc1-c1cc(C(F)(F)C(F)F)nc(-c2ccccc2)n1	-1	0.9	5	-53	8	-1
COc1ccc(N=Cc2c(O)ccc3ccccc23)cc1	18	1	-1	nt	-2	nt
c1ccc(-c2ccc(OCCCNC3CCCC3)cc2)cc1	-2	1	-1	nt	-1	nt
Cc1nn(-c2ccccc2)c(N)c1N=Nc1ccc(Cl)cc1	19	1	5	14	10*	-9
CC(=O)NCC(=O)N(C)C(C(=O)Nc1ccc(C(C)C)cc1)c1ccccc1 (stereo unspecified)	-8	1	-3	-39	1	-10
CN(CCC#N)C(=O)COC(=O)c1cc(Cl)cc(Cl)c1N	13	1	-1	nt	0	nt
O=C(CSCCN1C(=O)c2ccccc2C1=O)Nc1ccc2ccccc2c1	-5	1	4	-9	9.2*	4
Cc1ccc(CSc2nnc(-c3ccc(S(=O)(=O)N4CCCC4)cc3)o2)cc1	-9	1	-4	-35	10*	3
Cc1ccc(-c2noc(-c3ccoc3C)n2)cc1	-4	1	-2	nt	0	nt
COc1cccc(C2(O)CC(C(F)(F)F)=NN2C(=O)c2ccccn2)c1 (stereo unspecified)	-23	1.1	-8	nt	-1	nt
O=c1c2ccccc2nc2c3ccccc3c3nncn3n12	0	1.1	-7	82*	2	-13
Cc1nc2c3cnn(-c4ccccc4)c3ncn2n1	54*	1	-2	-17	1	-27
CCCCCc1nc2c(=O)n(C)c3ccccc3c2o1	-4	1	-1	5	1	-15
CCCCCCCCOC(=O)CCc1c(C)[nH]c(=S)[nH]c1=O	6	1	4	-42	8.8*	-9
CC1CN(C(=O)Nc2ccccc2)c2ccccc2-[n+]2ccsc21 (stereo unspecified)	72*	1	1	-6	0	8
COc1ccc(C)cc1S(=O)(=O)Nc1cccnc1	85*	0.4	64*	-42	0	-4
CCC1CC(CSc2ncn[nH]2)OC1=O (stereo unspecified)	8	1	0	-27	0	-9
